Laboratory results taken from ChEMBL document CHEMBL2406994, “Novel triple reuptake inhibitors with low risk of CAD associated liabilities: design, synthesis and biological activities of 4-[(1S)-1-(3,4-dichlorophenyl)-2-methoxyethyl]piperidine and related compounds” (Bioorg Med Chem, 2013).
The source made the active and inactive calls. The calls are words filed in the database; no cut-off is given here.

Legend:
[1] = target: Sodium-dependent noradrenaline transporter (Homo sapiens, UniProt P23975); test: Displacement of [3H]-norepinephrine from human NET expressed in CHO cells by TopCounting analysis; assay type: cell-based
How it was run: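 CHO cells stably expressing human NET, plated overnight at 3 × 10⁵ cells/mL in HEPES-buffered saline with 0.5% BSA. Compound added, then [³H]-norepinephrine (200 nM diluted stock). Uptake stopped at 45 min with two PBS washes, then scintillation counting. IC50 and 95% CI from n = 2.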

CYP2D6 = CYP2D6 (Homo sapiens, UniProt P10635); test: Inhibition of CYP2D6 (unknown origin) assessed as 1'-hydroxybufuralol production at 10 uM after 20 mins by LC/MS/MS analysis relative to control; assay type: ADME; settings: probe bufuralol (measured as 1'-hydroxybufuralol production)
How it was run: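 10 µmol/L bufuralol incubated with 2 nmol/L CYP2D6 from insect cells expressing the enzyme, with 10 µmol/L test compound, for 20 min at 37 °C. 1'-hydroxybufuralol quantified by LC/MS/MS. Expressed as % inhibition.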

hERG (KCNH2) = hERG (KCNH2) (Homo sapiens, UniProt Q12809); test: Inhibition of human ERG channel at 10 uM by ionworks assay relative to control
How it was run: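 hERG current measured on IonWorks Quattro with test compound at 10 µM. Expressed as % inhibition.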

[2] = target: Sodium-dependent serotonin transporter (Homo sapiens, UniProt P31645); test: Displacement of [3H]-hydroxytryptamine from human SERT expressed in CHO cells by TopCounting analysis; assay type: cell-based
How it was run: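 CHO cells stably expressing human SERT, plated overnight at 3 × 10⁵ cells/mL in HEPES-buffered saline with 0.5% BSA. Compound added, then [³H]-5-HT (200 nM diluted stock). Uptake stopped at 20 min with two PBS washes, then scintillation counting. Activity relative to 10 µM paroxetine.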

[3] = target: Sodium-dependent dopamine transporter (Homo sapiens, UniProt Q01959); test: Displacement of [3H]-dopamine from human DAT expressed in CHO cells by TopCounting analysis; assay type: cell-based
How it was run: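 CHO cells stably expressing human DAT, plated overnight at 3 × 10⁵ cells/mL in HEPES-buffered saline with 0.5% BSA. Compound added, then [³H]-dopamine (200 nM diluted stock) with cold dopamine. Uptake for 60 min, two PBS washes, scintillation counting. Activity relative to 100 µM nomifensine as 100%. IC50 and 95% CI from n = 2.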

Mus musculus [4] = test: Antidepressant activity in orally dosed ICR mouse after 60 mins by tail suspension test; assay type: functional; settings: po, 1 h, read-out: MED
How it was run: (§1)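 Male 7-week-old ICR mice, n = 11/group. Drug or vehicle (distilled water) given orally at 10 mL/kg; test run 60 min later. Mice hung by the tail from a strain-gauge hook, and immobility scored from load variation over a 10 min test. Average immobility ratio (%) per group; significance by parametric Williams' test, P < .025.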

Mus musculus [5] = test: Antidepressant activity in ICR mouse assessed as 5-HT level at 10 mg/kg, po after 120 mins by microdialysis relative to control; assay type: functional
How it was run: (§2)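 Male 6-week-old ICR mice; probe implanted stereotaxically into medial prefrontal cortex under pentobarbital, 1 day recovery. Perfusion with Ringer at 2 µL/min; after ≥120 min stabilisation, dialysate collected every 20 min. Baseline from mean of three stable samples. Drug in water given orally at 10 mL/kg; collection continued 120 min. 5-HT, NE and DA measured by HPLC with electrochemical detection.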

Mus musculus [6] = test: Antidepressant activity in po dosed ICR mouse assessed as immobility rate after 60 mins by tail suspension test; assay type: functional, organism-based; how it was run: as §1
Mus musculus [7] = test: Ex vivo receptor occupancy of DAT in po dosed ICR mouse after 1 hr in presence of [3H]-WIN35428; assay type: functional, organism-based
How it was run: (§3)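 Oral dosing in mice; 1 h later, frontal cortex and striatum dissected. Unwashed homogenate incubated with [³H]-citalopram (25 nM, SERT), [³H]-nisoxetine (25 nM, NET) or [³H]-WIN35428 (50 nM, DAT). Occupancy taken as percent inhibition of specific binding.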

Mus musculus [8] = test: Ex vivo receptor occupancy of NET in po dosed ICR mouse after 1 hr in presence of [3H]-nisoxetine; assay type: functional, organism-based; how it was run: as §3
Mus musculus [9] = test: Antidepressant activity in ICR mouse assessed as NE level at 10 mg/kg, po after 120 mins by microdialysis relative to control; assay type: functional; how it was run: as §2
Mus musculus [10] = test: Antidepressant activity in ICR mouse assessed as DA level at 10 mg/kg, po after 120 mins by microdialysis relative to control; assay type: functional; how it was run: as §2
Mus musculus [11] = test: Ex vivo receptor occupancy of SERT in po dosed ICR mouse after 1 hr in presence of [3H]-citalopram; assay type: functional, organism-based; how it was run: as §3
Mus musculus [12] = test: Antidepressant activity in ICR mouse assessed as reduction in immobility rate at 10 mg/kg, po after 60 mins by tail suspension test; assay type: functional, organism-based; set-up: dose 10 mg/kg; how it was run: as §1

CYP2D6, sequence (P10635 whole entry): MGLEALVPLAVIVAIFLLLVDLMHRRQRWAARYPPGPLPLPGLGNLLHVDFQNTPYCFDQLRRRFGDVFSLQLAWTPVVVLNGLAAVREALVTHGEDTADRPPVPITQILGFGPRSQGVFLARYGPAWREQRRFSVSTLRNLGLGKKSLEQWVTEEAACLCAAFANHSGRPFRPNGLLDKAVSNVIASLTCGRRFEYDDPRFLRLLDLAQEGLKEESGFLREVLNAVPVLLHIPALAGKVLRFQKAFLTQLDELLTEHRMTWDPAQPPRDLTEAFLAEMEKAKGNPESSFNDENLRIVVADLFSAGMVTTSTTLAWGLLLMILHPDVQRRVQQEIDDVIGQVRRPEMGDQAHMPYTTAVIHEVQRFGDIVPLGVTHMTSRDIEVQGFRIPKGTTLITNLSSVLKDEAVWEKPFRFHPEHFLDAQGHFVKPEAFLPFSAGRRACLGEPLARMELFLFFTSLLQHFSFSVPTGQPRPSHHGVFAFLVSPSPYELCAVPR
Sodium-dependent dopamine transporter, sequence (Q01959 whole entry): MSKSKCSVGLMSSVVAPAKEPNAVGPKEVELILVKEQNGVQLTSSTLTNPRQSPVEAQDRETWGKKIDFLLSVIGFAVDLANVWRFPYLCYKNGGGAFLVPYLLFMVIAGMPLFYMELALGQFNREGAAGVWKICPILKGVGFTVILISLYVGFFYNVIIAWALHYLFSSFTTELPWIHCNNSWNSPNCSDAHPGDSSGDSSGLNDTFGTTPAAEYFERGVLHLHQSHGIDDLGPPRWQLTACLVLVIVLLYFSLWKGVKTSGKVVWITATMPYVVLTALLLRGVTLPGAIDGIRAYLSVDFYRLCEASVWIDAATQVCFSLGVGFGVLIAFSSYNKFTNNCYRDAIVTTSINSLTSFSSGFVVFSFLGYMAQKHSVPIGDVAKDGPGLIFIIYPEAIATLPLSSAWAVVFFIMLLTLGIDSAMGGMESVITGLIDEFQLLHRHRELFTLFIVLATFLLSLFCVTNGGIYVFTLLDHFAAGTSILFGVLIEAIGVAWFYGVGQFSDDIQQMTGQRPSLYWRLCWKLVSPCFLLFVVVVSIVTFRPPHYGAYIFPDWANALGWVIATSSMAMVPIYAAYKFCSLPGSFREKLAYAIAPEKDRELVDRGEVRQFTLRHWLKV
Sodium-dependent serotonin transporter, sequence (P31645 whole entry): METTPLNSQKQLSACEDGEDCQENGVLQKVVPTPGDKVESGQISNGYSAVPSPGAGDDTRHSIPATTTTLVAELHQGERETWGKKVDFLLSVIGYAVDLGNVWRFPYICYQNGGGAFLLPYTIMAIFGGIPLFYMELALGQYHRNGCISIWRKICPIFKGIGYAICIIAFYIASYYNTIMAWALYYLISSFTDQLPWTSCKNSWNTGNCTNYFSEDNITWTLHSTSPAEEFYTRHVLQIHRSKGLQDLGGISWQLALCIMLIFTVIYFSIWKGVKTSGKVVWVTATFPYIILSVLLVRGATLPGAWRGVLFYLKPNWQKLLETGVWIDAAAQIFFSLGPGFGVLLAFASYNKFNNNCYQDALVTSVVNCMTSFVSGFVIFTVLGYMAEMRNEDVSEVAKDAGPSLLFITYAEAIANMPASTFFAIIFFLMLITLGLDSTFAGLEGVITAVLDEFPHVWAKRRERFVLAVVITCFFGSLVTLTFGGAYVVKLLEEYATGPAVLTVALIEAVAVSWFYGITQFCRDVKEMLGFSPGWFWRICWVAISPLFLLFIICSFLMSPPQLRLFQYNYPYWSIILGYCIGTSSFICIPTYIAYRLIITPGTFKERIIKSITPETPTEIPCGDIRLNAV
hERG (KCNH2), sequence (Q12809 whole entry): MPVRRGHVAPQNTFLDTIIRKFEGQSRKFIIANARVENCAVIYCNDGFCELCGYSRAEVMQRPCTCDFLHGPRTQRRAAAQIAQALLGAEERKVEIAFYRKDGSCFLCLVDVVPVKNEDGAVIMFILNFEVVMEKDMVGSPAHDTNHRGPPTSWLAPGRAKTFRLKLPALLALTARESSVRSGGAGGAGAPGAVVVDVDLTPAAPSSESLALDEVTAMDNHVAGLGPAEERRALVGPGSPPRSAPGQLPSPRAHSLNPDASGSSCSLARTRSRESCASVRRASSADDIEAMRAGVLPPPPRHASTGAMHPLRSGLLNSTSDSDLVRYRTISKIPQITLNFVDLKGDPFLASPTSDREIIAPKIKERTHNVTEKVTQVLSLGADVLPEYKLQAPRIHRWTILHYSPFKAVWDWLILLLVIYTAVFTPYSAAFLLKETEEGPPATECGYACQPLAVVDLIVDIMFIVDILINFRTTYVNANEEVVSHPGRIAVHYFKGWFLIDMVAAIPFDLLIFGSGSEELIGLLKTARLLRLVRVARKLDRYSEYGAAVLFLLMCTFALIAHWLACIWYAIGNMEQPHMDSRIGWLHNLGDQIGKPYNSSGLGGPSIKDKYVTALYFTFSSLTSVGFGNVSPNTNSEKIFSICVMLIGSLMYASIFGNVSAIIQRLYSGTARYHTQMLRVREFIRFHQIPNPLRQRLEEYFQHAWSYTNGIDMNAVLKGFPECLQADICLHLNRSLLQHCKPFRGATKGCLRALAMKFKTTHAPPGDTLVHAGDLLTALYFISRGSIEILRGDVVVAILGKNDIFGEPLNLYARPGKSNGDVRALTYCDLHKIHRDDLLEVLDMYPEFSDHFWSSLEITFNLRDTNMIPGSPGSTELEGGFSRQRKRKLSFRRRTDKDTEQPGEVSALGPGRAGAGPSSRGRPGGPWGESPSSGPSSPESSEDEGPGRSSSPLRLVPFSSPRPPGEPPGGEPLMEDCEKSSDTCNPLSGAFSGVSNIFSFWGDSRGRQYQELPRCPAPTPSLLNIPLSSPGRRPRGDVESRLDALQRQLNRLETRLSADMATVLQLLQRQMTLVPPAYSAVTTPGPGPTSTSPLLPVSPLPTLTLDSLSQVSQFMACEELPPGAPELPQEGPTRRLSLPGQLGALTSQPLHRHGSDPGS
Sodium-dependent noradrenaline transporter, sequence (P23975 whole entry): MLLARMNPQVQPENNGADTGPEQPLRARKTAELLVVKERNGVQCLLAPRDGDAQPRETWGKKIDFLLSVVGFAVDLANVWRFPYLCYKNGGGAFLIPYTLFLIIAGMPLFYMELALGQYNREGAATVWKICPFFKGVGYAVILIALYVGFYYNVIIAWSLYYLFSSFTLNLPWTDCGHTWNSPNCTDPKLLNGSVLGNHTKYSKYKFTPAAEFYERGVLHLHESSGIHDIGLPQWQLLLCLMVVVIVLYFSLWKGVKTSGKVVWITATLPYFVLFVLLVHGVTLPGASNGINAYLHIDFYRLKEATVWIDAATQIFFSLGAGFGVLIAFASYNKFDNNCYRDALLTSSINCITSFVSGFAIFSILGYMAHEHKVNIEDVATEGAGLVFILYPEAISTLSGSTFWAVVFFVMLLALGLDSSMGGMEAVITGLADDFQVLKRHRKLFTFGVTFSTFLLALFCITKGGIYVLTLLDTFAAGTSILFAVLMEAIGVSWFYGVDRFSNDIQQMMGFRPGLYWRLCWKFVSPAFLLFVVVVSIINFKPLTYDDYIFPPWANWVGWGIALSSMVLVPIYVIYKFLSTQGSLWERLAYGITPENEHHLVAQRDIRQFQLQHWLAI

SMILES	IC50 [1] [nM]	inhibition at 20 min, 10 µM (CYP2D6) [%]	inhibition at 10 µM (hERG (KCNH2)) [%]	IC50 [2] [nM]	IC50 [3] [nM]	minimal effective dose (Mus musculus [4]) [mg/kg]	Activity (Mus musculus [5]) [%]	Activity (Mus musculus [6])	Activity (Mus musculus [7])	Activity (Mus musculus [8])	Activity (Mus musculus [9]) [%]	Activity (Mus musculus [10]) [%]	Activity (Mus musculus [11])	Activity (Mus musculus [12])
COCC(c1ccc(Cl)cc1)C1CCNCC1 (racemic)	130	-2.8	22	120	1700	–	–	–	–	–	–	–	–	–
COCC(c1cccc(Cl)c1)C1CCNCC1 (racemic)	98	2	23	180	2600	–	–	–	–	–	–	–	–	–
COCC(c1ccc2ccccc2c1)C1CCNCC1 (racemic)	36	22	38	2.1	1100	–	–	–	–	–	–	–	–	–
OCC(c1ccc(Cl)c(Cl)c1)C1CCNCC1 (racemic)	110	-1.5	12	79	2400	–	–	–	–	–	–	–	–	–
CC(=O)C(c1ccc(Cl)c(Cl)c1)C1CCNCC1.Cl (racemic)	44	11	40	21	180	30	–	–	–	–	–	–	–	–
CCOC(=O)C(c1ccc(Cl)c(Cl)c1)C1CCNCC1 (racemic)	12	38	110	9.3	97	–	–	–	–	–	–	–	–	–
CCSCC(c1ccc(Cl)c(Cl)c1)C1CCNCC1 (racemic)	8.7	55	94	9.2	72	–	–	–	–	–	–	–	–	–
CCOCC(c1ccc(Cl)c(Cl)c1)C1CCNCC1.Cl (racemic)	28	44	89	16	170	3	–	–	–	–	–	–	–	–
COCC(c1ccc(Cl)c(Cl)c1)C1CCNCC1.Cl (racemic)	14	5.7	42	11	190	3	–	–	–	–	–	–	–	–
COCC(c1ccc(F)c(Cl)c1)C1CCNCC1 (racemic)	70	-18	24	32	580	–	–	–	–	–	–	–	–	–
CSCC(c1ccc(Cl)c(Cl)c1)C1CCNCC1.Cl (racemic)	9.3	32	73	9.1	79	30	–	–	–	–	–	–	–	–
COC[C@H](c1ccc(Cl)c(Cl)c1)C1CCNCC1.Cl	15	14	48	130	180	10	180	Dose-dependent effect	Dose-dependent effect	Dose-dependent effect	400	270	Dose-dependent effect	Active
CS(=O)(=O)CC(c1ccc(Cl)c(Cl)c1)C1CCNCC1 (racemic)	200	3.9	9	340	2200	–	–	–	–	–	–	–	–	–
CC(c1ccc(Cl)c(Cl)c1)C1CCNCC1.Cl (racemic)	25	27	72	12	160	3	–	–	–	–	–	–	–	–
COC(=O)C(c1ccc(Cl)c(Cl)c1)C1CCNCC1 (racemic)	18	13	56	5.2	220	–	–	–	–	–	–	–	–	–
CCC(=O)C(c1ccc(Cl)c(Cl)c1)C1CCNCC1 (racemic)	28	6.1	51	18	100	–	–	–	–	–	–	–	–	–
COC[C@@H](c1ccc(Cl)c(Cl)c1)C1CCNCC1.Cl	21	13	46	5.7	470	10	–	–	–	–	–	–	–	–
CCCC(=O)C(c1ccc(Cl)c(Cl)c1)C1CCNCC1 (racemic)	22	20	72	37	26	–	–	–	–	–	–	–	–	–
